Source: ChEMBL document CHEMBL4152343, “Design, Synthesis, and Pharmacological Evaluation of Second-Generation Tetrahydroisoquinoline-Based CXCR4 Antagonists with Favorable ADME Properties” (J Med Chem, 2018)

Assays:
[1] = target: Muscarinic acetylcholine receptor; assay: Antagonist activity at mAChR in human CCRF-CEM cells assessed as inhibition of acetylcholine-induced calcium release preincubated for 25 mins followed by acetylcholine stimulation and measured for 90 secs by calcium flux assay; type: functional, cell-based
Outline: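 Endogenous muscarinic receptors in CCRF-CEM cells (HBSS/HEPES/BSA buffer, 40,000 cells/well, dye-loaded 30 min at 37°C). Calcium flux recorded 90 s by FDSS. IC50 by 4-parameter logistic fit against an internal control compound; duplicate wells, single experiment.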

Cytochrome P450 2D6 = Cytochrome P450 2D6 (Homo sapiens, UniProt P10635); assay: Inhibition of recombinant human CYP2D6 expressed in insect cells microsomes using AMMC as substrate preincubated for 30 mins followed by NADP addition and measured after 45 mins by fluorescence analysis; type: ADME
[2] = Metabolic stability in human liver microsomes assessed as parent compound remaining after 10 mins by LC-MS/MS analysis; type: ADME, microsome; conditions: read-out: Stability
Outline: (§1)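 Compound depletion measured by LC/MS/MS after 10 min at 37 °C in liver microsome preparations (CYP450 and other NADP-dependent enzymes). Values are % of compound remaining; duplicates in a single experiment.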

Cytochrome P450 3A4 = Cytochrome P450 3A4 (Homo sapiens, UniProt P08684); assay: Inhibition of human CYP3A4; type: ADME
[3] = Permeability of compound at pH 7.4 by PAMPA; type: ADME; conditions: read-out: permeability
Outline: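 Compound from 10 mM DMSO stock diluted 1:100 to 100 µM (1% DMSO) in pH 7.4 or pH 5.5 donor buffer, then filtered. Lipid-coated filter membrane with pH 7.4 acceptor buffer; incubated 4 h at room temperature. UV plate reading gives Pc. Duplicates in two independent experiments unless noted.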

[4] = target: T1, C-X-C chemokine receptor type 4 (Homo sapiens, UniProt P61073); assay: Agonist activity at CXCR4 in human CCRF-CEM cells assessed as induction of calcium release incubated for 25 mins by calcium flux assay; type: functional, cell-based
Outline: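 CCRF-CEM T lymphoblasts (endogenous CXCR4) in HBSS/20 mM HEPES/0.1% fatty-acid-free BSA, 40,000 cells/well, dye-loaded 30 min at 37°C, then 15 min at room temperature. Compounds added at final 25,000–0.423 nM (0.5% DMSO) and calcium flux read by FDSS for 90 s.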

[5] = Metabolic stability in mouse liver microsomes assessed as parent compound remaining after 10 mins by LC-MS/MS analysis; type: ADME, microsome; conditions: read-out: Stability; outline: as §1
[6] = target: T1, C-X-C chemokine receptor type 4; assay: Antagonist activity at CXCR4 in human CCRF-CEM cells assessed as inhibition of SDF-1alpha-induced calcium release preincubated for 25 mins followed by SDF-1alpha stimulation and measured for 90 secs by calcium flux assay; type: functional, cell-based

Sequence of Cytochrome P450 3A4 (P08684 whole entry): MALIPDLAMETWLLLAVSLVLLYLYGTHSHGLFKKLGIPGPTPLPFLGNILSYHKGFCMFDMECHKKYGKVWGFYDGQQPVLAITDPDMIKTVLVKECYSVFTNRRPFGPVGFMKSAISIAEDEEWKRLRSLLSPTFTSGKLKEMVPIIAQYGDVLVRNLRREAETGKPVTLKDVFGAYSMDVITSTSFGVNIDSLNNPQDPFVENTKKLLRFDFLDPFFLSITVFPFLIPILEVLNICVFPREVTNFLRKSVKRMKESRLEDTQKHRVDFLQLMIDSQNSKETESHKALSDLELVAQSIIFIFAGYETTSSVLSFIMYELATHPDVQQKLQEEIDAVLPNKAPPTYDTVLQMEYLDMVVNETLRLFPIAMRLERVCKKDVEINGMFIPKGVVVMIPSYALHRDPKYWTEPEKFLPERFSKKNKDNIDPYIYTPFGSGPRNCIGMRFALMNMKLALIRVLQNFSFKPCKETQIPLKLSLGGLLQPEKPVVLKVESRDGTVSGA
Sequence of Cytochrome P450 2D6 (P10635 whole entry): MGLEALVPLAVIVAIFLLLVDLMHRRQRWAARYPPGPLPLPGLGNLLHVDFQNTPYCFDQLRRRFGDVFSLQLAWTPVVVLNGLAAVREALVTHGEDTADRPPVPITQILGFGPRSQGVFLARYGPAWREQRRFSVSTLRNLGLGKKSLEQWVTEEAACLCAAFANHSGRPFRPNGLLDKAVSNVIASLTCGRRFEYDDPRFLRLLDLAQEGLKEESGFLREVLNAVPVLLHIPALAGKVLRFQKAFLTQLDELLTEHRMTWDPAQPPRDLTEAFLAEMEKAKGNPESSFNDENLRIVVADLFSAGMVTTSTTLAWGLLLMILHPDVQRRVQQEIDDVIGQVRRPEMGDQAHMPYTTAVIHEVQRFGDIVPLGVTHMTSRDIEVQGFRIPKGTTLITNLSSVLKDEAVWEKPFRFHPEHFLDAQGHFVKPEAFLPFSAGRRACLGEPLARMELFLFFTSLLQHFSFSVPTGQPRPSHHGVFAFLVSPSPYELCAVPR
T1 sequence (P61073 whole entry): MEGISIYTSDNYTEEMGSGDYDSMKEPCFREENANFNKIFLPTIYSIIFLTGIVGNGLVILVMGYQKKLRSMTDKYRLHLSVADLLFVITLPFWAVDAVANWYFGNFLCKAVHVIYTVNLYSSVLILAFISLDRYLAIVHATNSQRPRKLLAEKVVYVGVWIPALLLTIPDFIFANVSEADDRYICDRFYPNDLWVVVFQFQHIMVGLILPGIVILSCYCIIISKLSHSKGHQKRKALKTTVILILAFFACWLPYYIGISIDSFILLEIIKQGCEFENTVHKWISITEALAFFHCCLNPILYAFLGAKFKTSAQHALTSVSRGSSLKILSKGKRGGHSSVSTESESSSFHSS

IC50 [1] [µM]	IC50 (Cytochrome P450 2D6) [µM]	remaining at 10 min [2] [%]	IC50 (Cytochrome P450 3A4) [µM]	Papp [3] [×10⁻⁶ cm/s]	EC50 [4] [µM]	remaining at 10 min [5] [%]	IC50 [6] [µM]	SMILES
> 16.7	> 20	100	> 20		> 30	95.9		CN(C[C@H]1Cc2c(cccc2N2C[C@H]3C[C@@H]2CN3)CN1)[C@H]1CCCc2cccnc21
> 16.7	8.13	56.6	> 20	14.3	> 30	15.1	0.0169	CC(C)N1CCN(c2cccc3c2C[C@H](CN(C)[C@H]2CCCc4cccnc42)NC3)CC1
> 16.7	> 20	36.6	> 20	16.7	> 30	40.1		CN(C[C@H]1Cc2c(cccc2N2CCN3CCC[C@H]3C2)CN1)[C@H]1CCCc2cccnc21
> 16.7	> 20	83.1	> 20	72.5	> 30	50.8		CN(C[C@H]1Cc2c(cccc2N2CCN(C3COC3)CC2)CN1)[C@H]1CCCc2cccnc21
> 33.3	> 20	0	> 20	20.5	> 30	18.8	0.0138	CCN1CCN(c2cccc3c2C[C@H](CN(C)[C@H]2CCCc4cccnc42)NC3)CC1
17.9	> 20	100	> 20		> 30	44		CN(C[C@H]1Cc2c(cccc2N2CCNC(C)(C)C2)CN1)[C@H]1CCCc2cccnc21
> 33.3	6.09	15.5	4.23	26.5	> 30	7	0.0235	CN(C[C@H]1Cc2c(cccc2N2CCN(C3CC3)CC2)CN1)[C@H]1CCCc2cccnc21
15.1	> 20	24.6	> 20	14.2	> 30	39.6		C[C@@H]1CN(c2cccc3c2C[C@H](CN(C)[C@H]2CCCc4cccnc42)NC3)C[C@H](C)N1C
> 33.3	> 20	75.8	> 20	99.6	> 30	17		CN1CCN(c2cccc3c2C[C@H](CN(C)[C@H]2CCCc4cccnc42)NC3)CC1
> 16.7	> 20	100	> 20		> 30	36.3	0.146	CN(C[C@H]1Cc2c(cccc2N2C[C@@H]3C[C@H]2CN3)CN1)[C@H]1CCCc2cccnc21

Continued, compound first:

SMILES	IC50 [1] [µM]	IC50 (Cytochrome P450 2D6) [µM]	remaining at 10 min [2] [%]	IC50 (Cytochrome P450 3A4) [µM]	Papp [3] [×10⁻⁶ cm/s]	EC50 [4] [µM]	remaining at 10 min [5] [%]	IC50 [6] [µM]
Cc1cccnc1CN(C)C[C@H]1Cc2c(cccc2N2CCNCC2)CN1	11.1	100	69.2	1.42	19.3	> 30		
c1cnc2c(c1)CCC[C@@H]2N(CC1CCCCC1)C[C@H]1Cc2c(cccc2N2CCNCC2)CN1	> 33.3	5.72	81.6	1.78	0.9	> 30	85.6	0.715
Cc1cnc(CN(C)C[C@H]2Cc3c(cccc3N3CCNCC3)CN2)c(C)c1	15.4	> 20		> 20		> 30		
CN1Cc2cccc(N3CCNCC3)c2C[C@@H]1CN(C)[C@H]1CCCc2cccnc21	26.3	> 20	100	> 20	0.3	> 30	100	
CN(C[C@@H]1Cc2c(cccc2N2CCNCC2)CN1)[C@H]1CCCc2cccnc21	2.1	> 20	94.2	> 20	0.4	> 30	54.6	0.313
CC(C)N(C[C@H]1Cc2c(cccc2N2CCNCC2)CN1)[C@H]1CCCc2cccnc21	8.34	> 20	75	> 20	1.6	> 30	91	0.364
Cc1ccc(CN(C)C[C@H]2Cc3c(cccc3N3CCNCC3)CN2)nc1	9.56	100	76.8	> 20	22.5	> 30		
CCN(C[C@H]1Cc2c(cccc2N2CCNCC2)CN1)[C@H]1CCCc2cccnc21	8.6	> 20	79.1	> 20	7.5	> 30	53.8	0.0148
CCCN(C[C@H]1Cc2c(cccc2N2CCNCC2)CN1)[C@H]1CCCc2cccnc21	3.16	12	100	> 20	2.65	> 30	87.4	0.0322
CN1CCN(c2cccc3c2C[C@H](CN2CCC[C@H]4CCc5cccnc5[C@H]42)NC3)CC1	> 16.7	> 20	67.8	> 20	32.3	> 30		
Cc1cnc2c(c1)CCC[C@@H]2N(C)C[C@H]1Cc2c(cccc2N2CCNCC2)CN1	> 16.7	> 20	100	> 20	0.9	> 30		
FC1(F)CCC(CN(C[C@H]2Cc3c(cccc3N3CCNCC3)CN2)[C@H]2CCCc3cccnc32)CC1	> 33.3	8.45	68.6	5.62		> 30	76.6	
c1cnc2c(c1)CCC[C@@H]2N(CC1CC1)C[C@H]1Cc2c(cccc2N2CCNCC2)CN1	21.6	8.57	82.1	> 20	8.7	> 30	88.3	
